From ChEMBL document CHEMBL3608303, “Discovery of novel potent and selective ligands for 5-HT2A receptor with quinazoline scaffold” (Bioorg Med Chem Lett, 2015) come the findings set out here.

A word on the inhibition: it is the relative decrease from the control value, in per cent. One may read the Ki as the dissociation constant of the complex between target and ligand, obtained from inhibition or displacement. Usually IC50 stands for the concentration that inhibits the measured activity by half.

The target in test [1] is T1, 5-hydroxytryptamine receptor 1A (Homo sapiens) (UniProt P08908).
T1 sequence (whole entry): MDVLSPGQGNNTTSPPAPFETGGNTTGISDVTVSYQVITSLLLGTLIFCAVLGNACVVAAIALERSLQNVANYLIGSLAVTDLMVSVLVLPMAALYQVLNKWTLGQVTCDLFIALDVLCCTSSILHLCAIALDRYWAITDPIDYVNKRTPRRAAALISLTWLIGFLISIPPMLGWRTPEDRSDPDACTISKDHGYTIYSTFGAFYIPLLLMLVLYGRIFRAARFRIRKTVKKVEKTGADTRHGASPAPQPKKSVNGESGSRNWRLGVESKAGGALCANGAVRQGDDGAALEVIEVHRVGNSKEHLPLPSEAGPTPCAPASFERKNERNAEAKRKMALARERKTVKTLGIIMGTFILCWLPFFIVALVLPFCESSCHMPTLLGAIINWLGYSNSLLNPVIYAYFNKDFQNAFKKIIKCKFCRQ
Briefly: (§1) Displacement of [3H]-8-OH-DPAT from 5-HT1A receptor (unknown origin) expressed in HEK293 cell membranes incubated for 15 mins by liquid scintillation spectrometry. Also on record: concentration or dose not given beside the values. (In a radioligand displacement assay an active substance lowers the binding of a labelled ligand.)

Test [2] concerns the target T2, 5-hydroxytryptamine receptor 2A (Homo sapiens, UniProt P28223). Kind of test: Displacement of [3H]ketanserin hydrochloride from 5-HT2A receptor (unknown origin) expressed in HEK293 cell membranes incubated for 15 mins by liquid scintillation spectrometry relative to control. Also on record: concentration or dose not given beside the values. In a few lines: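 [3H]-Ketanserin displacement at 5-HT2A, first run as percent displacement of radioligand by a 10 μM test concentration.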

The target in test [3] is D(3) dopamine receptor (Homo sapiens, UniProt P35462). Briefly: Displacement of [3H]-spiperone from dopamine D3 receptor (unknown origin) expressed in HEK293 cell membranes incubated for 15 mins by liquid scintillation spectrometry. Also on record: concentration or dose not given beside the values.
For test [4], the target named is D(2) dopamine receptor (Homo sapiens, UniProt P14416). Briefly: Displacement of [3H]-spiperone from dopamine D2 receptor (unknown origin) expressed in HEK293 cell membranes incubated for 15 mins by liquid scintillation spectrometry.
The target in test [5] is T3, D(1A) dopamine receptor (Homo sapiens, UniProt P21728). As to conditions: hek293; call rule not given here.
The target of test [6] is T2, 5-hydroxytryptamine receptor 2A. Briefly: Displacement of [3H]ketanserin hydrochloride from 5-HT2A receptor (unknown origin) expressed in HEK293 cell membranes incubated for 15 mins by liquid scintillation spectrometry.
The target in test [7] is T4, 5-hydroxytryptamine receptor 1A (Homo sapiens, UniProt P08908).
T4 sequence (P08908 whole entry): T1 sequence (whole entry)
Described as §1.

Test [8] deals with T2, 5-hydroxytryptamine receptor 2A. Format: functional, cell-based, HEK293.
Test [9] shares this target. Kind of test: Agonist activity at 5-HT2A receptor (unknown origin) expressed in HEK293 cell membranes assessed as induction of [35S]-GTPgammaS binding incubated for 30 mins by liquid scintillation counting method. Type of test: functional. Background: GTPγS is a poorly hydrolysed GTP analogue; its binding reports G protein activation.
Test [10] deals with T3, D(1A) dopamine receptor. Kind of test: Displacement of [3H]-SCH-23390 from dopamine D1 receptor (unknown origin) expressed in HEK293 cell membranes incubated for 15 mins by liquid scintillation spectrometry.

T3 sequence (P21728 whole entry): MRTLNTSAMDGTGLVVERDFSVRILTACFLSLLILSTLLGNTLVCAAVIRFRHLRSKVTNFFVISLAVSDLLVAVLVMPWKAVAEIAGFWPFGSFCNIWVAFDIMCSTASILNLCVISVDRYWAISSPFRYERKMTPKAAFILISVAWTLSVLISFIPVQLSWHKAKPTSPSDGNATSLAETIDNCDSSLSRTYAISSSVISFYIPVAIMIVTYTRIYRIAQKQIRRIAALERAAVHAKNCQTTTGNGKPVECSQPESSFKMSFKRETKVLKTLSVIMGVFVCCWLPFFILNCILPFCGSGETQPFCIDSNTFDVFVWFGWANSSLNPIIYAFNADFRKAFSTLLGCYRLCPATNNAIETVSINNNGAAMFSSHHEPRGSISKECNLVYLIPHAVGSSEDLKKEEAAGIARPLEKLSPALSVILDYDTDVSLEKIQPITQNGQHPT
T2 sequence (P28223 whole entry): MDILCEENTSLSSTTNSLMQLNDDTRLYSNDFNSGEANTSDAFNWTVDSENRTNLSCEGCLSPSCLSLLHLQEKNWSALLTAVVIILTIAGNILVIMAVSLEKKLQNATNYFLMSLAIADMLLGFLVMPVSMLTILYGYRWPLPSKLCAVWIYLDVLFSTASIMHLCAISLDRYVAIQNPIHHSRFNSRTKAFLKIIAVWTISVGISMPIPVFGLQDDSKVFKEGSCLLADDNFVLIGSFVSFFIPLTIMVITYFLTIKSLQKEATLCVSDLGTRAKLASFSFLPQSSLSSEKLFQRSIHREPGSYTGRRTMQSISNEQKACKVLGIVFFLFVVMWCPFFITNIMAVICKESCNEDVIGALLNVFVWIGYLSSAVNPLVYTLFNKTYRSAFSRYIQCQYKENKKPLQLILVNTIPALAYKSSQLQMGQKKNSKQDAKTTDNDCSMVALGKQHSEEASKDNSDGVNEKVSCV
Sequence of D(3) dopamine receptor (P35462 whole entry): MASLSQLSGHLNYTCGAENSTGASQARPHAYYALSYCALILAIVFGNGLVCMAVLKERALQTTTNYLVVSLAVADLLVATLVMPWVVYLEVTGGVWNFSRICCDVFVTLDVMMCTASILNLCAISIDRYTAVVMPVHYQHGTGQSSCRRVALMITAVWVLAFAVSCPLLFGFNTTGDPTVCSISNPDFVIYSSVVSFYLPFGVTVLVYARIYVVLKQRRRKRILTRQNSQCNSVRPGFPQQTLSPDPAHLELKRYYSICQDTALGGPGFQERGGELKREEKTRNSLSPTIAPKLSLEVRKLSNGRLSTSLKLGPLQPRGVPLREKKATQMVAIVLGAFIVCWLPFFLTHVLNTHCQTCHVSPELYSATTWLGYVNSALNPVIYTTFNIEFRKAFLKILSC
Sequence of D(2) dopamine receptor (P14416 whole entry): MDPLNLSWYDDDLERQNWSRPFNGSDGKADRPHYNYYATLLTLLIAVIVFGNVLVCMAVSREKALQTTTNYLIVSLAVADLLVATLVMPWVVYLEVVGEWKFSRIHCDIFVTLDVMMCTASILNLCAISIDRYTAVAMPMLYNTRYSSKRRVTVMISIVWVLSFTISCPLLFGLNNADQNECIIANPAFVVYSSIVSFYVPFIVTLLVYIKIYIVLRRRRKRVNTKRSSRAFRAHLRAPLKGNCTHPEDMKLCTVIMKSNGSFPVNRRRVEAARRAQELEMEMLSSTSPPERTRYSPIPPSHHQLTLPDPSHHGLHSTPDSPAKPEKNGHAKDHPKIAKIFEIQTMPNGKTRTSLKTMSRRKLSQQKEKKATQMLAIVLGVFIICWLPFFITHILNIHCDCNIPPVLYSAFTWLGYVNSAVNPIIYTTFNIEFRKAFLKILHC

For the molecule `Cc1ccc(Nc2nc(N3CCN(CCO)CC3)nc3ccccc23)c(C)c1`, the inhibition in test [1] was 81.2%; in test [2], > 90%; in [3] it was 39%. For the same molecule, the Ki entry in test [4] was “Not Active”; in test [5] it was “Not Active”; in test [6] it was 268 nM.
Turning to `OCCN1CCN(c2nc(Nc3ccc(Br)cc3)c3ccccc3n2)CC1`, the Ki entry in [7] was “Not Active”; in [3] (read-out: Ki) it was 571 nM; in test [4], “Not Active”; in [5], “Not Active”; in test [6] it was 92 nM. The molecule further yielded an IC50 in test [8] of 27700 nM. For the same molecule, in [9], the EC50 entry is “Not Active”.
In the case of `OCCN1CCN(c2nc(Nc3ccccc3F)c3ccccc3n2)CC1`, the Ki entry is “Not Active” in [7], “Not Active” in test [4], “Not Active” in [5] and 65.8 nM in test [6]. In addition, the figures for the inhibition in test [2] and in test [3] were > 90% and 10.1%, respectively. Also, the IC50 in test [8] was determined as 1370 nM. Further, the EC50 entry in test [9] is given as “Not Active”.
For the molecule `COc1ccccc1Nc1nc(N2CCNCC2)nc2ccccc12`, the Ki entry in test [7] is “Not Active”; in [4] it was “Not Active”; in test [5] it was “Not Active”; in [6], 45.8 nM. Moreover, the inhibition in test [2] is > 90%. The EC50 entry in test [9] is “Not Active”.
In the case of `CC(C)c1ccc(Nc2nc(N(C)C)nc3ccccc23)cc1`, the Ki entry in [7], in test [3] (hek293), in test [4] and in [5] was “Not Active” in each case. The inhibition in test [2] came out at 75.1%.
For the molecule `Fc1ccccc1Nc1nc(N2CCNCC2)nc2ccccc12`, the Ki entry in test [7] was “Not Active”; in [4], “Not Active”; in [5] it was “Not Active”; in test [6] it was 70 nM. Also, the inhibition in test [2] is > 90%; in [3], 22.5%. For the same molecule, the EC50 entry in test [9] was “Not Active”.
On to `COc1ccc(Nc2nc(N3CCN(CCO)CC3)nc3ccccc23)cc1`, for which the inhibition in test [2] was > 90%. Moreover, the affinity in test [6] corresponds to a Ki of 1360 nM.
As to `OCCN1CCN(c2nc(NCc3ccccc3)c3ccccc3n2)CC1`, the Ki result in test [7] was “Not Active”; in [3] (read-out: Ki), 1440 nM; in test [4], “Not Active”; in [5] it was “Not Active”; in test [6], 520 nM. Further, the inhibition in [2] is > 90%.
Regarding `Clc1ccc(Nc2nc(N3CCOCC3)nc3ccccc23)cc1`, the figures for the inhibition in [1], in test [2] and in [10] were 16.7%, 45.3% and -9.36%, respectively.
`CC(C)c1ccc(Nc2nc(N3CCN(CCO)CC3)nc3ccccc23)cc1`: the inhibition in test [1] was 42.3%; in test [2], > 90%. Further, the Ki in test [3] (read-out: Ki) is 1140 nM; in [4], “Not Active”; in test [5], “Not Active”; in [6], 149 nM.
Consider `COc1ccc(Nc2nc(N3CCN(CCO)CC3)nc3ccccc23)c(OC)c1`, for which the Ki result in test [7] is “Not Active”; in test [3] (hek293), “Not Active”; in test [4], “Not Active”; in test [5], “Not Active”; in [6] it was 594 nM. In test [2], the inhibition was > 90%.
For the molecule `COc1ccccc1Nc1nc(N2CCN(CCO)CC2)nc2ccccc12`, the inhibition in test [1] was 52%; in test [2], > 90%; in test [3], 0.9%. Moreover, the Ki entry in test [4] is “Not Active”; in test [5] it was “Not Active”; in [6], 146 nM.
As for `OCCN1CCN(c2nc(Nc3ccc(F)cc3)c3ccccc3n2)CC1`, the Ki result is “Not Active” in [7], “Not Active” in test [4], “Not Active” in test [5] and 120 nM in test [6]. In addition, the inhibition in [3] came to 49.3%. In [8], this molecule had an IC50 of 21300 nM. Further, the EC50 entry in test [9] is “Not Active”.
For `OCCN1CCN(c2nc(Nc3ccc(Cl)cc3)c3ccccc3n2)CC1`, the inhibition in [1] amounted to 53.8%; in test [3], 75.6%; in [4] it was 53%; in test [10], 80.5%. Further, the IC50 in [8] was 7430 nM. In test [6], this molecule came in with a Ki of 109 nM. Besides, the EC50 entry in test [9] is given as “Not Active”.
With `CC(C)c1ccc(Nc2nc(Nc3ccc(C(C)C)cc3)c3ccccc3n2)cc1`, the Ki result in [7], in test [3] (hek293), in test [4] and in [5] was “Not Active” in each case. The inhibition in test [2] stood at 5.91%.
Take `OCCN1CCN(c2nc(Nc3cccc(O)c3)c3ccccc3n2)CC1`: the Ki result was “Not Active” in [7], “Not Active” in test [4], “Not Active” in test [5] and 83.4 nM in test [6]. The inhibition is > 90% in [2] and 11.7% in test [3]. For the same molecule, the midpoint of inhibition in test [8], the IC50, lay at 9120 nM. The EC50 result in test [9] is reported as “Not Active”.
As to `Fc1ccc(Nc2nc(N3CCOCC3)nc3ccccc23)cc1`, the Ki result in test [7] was “Not Active”; in test [4], “Not Active”; in test [5], “Not Active”; in [6], 235 nM. Also, the inhibition in test [2] was > 90%; in test [3] it was -0.57%.
Take `Fc1ccccc1Nc1nc(N2CCOCC2)nc2ccccc12`: the Ki entry is “Not Active” in test [7], “Not Active” in test [4], “Not Active” in test [5] and 184 nM in test [6]. Moreover, the inhibition in [2] was > 90%.
Consider `CC(C)c1ccc(Nc2nc(N3CCNCC3)nc3ccccc23)cc1`, for which the inhibition in test [1] was 84.3%; in test [2] it was > 90%; in [3], 22.5%; in test [4], 14%; in test [10] it was 94.8%. In [6], this molecule gave a Ki of 42.1 nM.
For `Ic1ccc(Nc2nc(N3CCNCC3)nc3ccccc23)cc1`, the inhibition in test [1] was 56.6%; in [2], > 90%. Further, the Ki entry in test [3] (hek293) was “Not Active”; in test [4] it was “Not Active”; in test [5], “Not Active”; in [6] it was 496 nM.
Turning to `Clc1ccc(Nc2nc(N3CCNCC3)nc3ccccc23)cc1`, the inhibition in test [1] came out at 88.6%; in test [3], 78.8%; in test [4] it was 71.4%; in [10] it was 83.9%. Moreover, the IC50 in test [8] was 1660 nM. Besides, the Ki in test [6] was determined as 14 nM. Further, the EC50 result in test [9] is “Not Active”.
`CC(C)(C)[C@@]1(O)CCN2C[C@@H]3c4ccccc4CCc4cccc(c43)[C@H]2C1`: in [2], the inhibition was > 90%.
For `OCCN1CCN(c2nc(Nc3ccc(I)cc3)c3ccccc3n2)CC1`, in test [2], the inhibition is > 90%. The same molecule yielded a Ki in [6] of 383 nM.
